Reference: ChEMBL document CHEMBL1137229, “Structural characterization and pharmacology of a potent (Cys101-Cys119, Cys110-Cys117) bicyclic agouti-related protein (AGRP) melanocortin receptor antagonist” (J Med Chem, 2004)
Bridge positions count the residues as written; N and C are the ends. Peptide text beside a SMILES is read from it.

Experiments:
Melanocortin receptor 4 [1] = molecular target: T1, Melanocortin receptor 4 (Mus musculus, UniProt P56450); assay: Displacement of [125I]-hAGRP(87-132) from mouse Melanocortin 4 Receptor
Procedure, shortened: (§1)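 Whole HEK-293 cells stably expressing mouse receptor, plated a day before at 0.1–0.3 × 10^6 cells/well. Chloramine-T-iodinated [125I]hAGRP(87–132) at 100000 cpm/well displaced by ligand. Nonspecific binding defined with 10^-6 M hAGRP(87–132). IC50 from nonlinear least-squares fit, or percent specific binding displaced at 10 μM. Duplicate points, at least two independent experiments, SD reported.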

Melanocortin receptor 4 [2] = molecular target: T1, Melanocortin receptor 4; assay: Antagonistic activity against mouse Melanocortin 4 Receptor; assay type: functional; conditions: read-out: pA2 (converted)
Procedure, shortened: (§2)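 Same HEK-293 CRE/β-galactosidase cAMP reporter system as the agonist assay, with a 6 h stimulation in IBMX-containing medium and normalization to protein and forskolin. Antagonism measured as the dose-dependent shift of the MTII agonist response, ligand up to 10 μM. pA2 derived by Schild analysis. Mean ± SEM of at least three independent experiments.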

[3] = molecular target: Melanocyte-stimulating hormone receptor (Mus musculus, UniProt Q01727); assay: Agonistic activity against mouse Melanocortin 1 Receptor; assay type: functional
Procedure, shortened: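 HEK-293 cells stably expressing the receptor (G418 selection), transiently transfected with a CRE/β-galactosidase reporter. Lysates read with ONPG at OD405 and normalized to protein content and forskolin (10^-4 M) response. EC50 from nonlinear least-squares fit, at least three independent experiments.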

Melanocortin receptor 3 [4] = molecular target: T2, Melanocortin receptor 3 (Mus musculus, UniProt P33033); assay: Antagonistic activity against mouse Melanocortin 3 Receptor; assay type: functional; conditions: read-out: pA2 (converted); procedure, shortened: as §2
Melanocortin receptor 3 [5] = molecular target: T2, Melanocortin receptor 3; assay: Displacement of [125I]-hAGRP(87-132) from mouse Melanocortin 3 Receptor; procedure, shortened: as §1

T2 sequence (P33033 whole entry): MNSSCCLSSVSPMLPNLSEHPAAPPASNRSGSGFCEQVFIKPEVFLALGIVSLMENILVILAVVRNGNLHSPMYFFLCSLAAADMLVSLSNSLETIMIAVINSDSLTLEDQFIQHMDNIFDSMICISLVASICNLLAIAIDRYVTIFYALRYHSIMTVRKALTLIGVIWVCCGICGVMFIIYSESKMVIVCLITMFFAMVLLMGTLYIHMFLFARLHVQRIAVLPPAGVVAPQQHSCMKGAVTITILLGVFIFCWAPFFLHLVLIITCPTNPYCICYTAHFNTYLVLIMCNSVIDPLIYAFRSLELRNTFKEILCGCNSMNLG
T1 sequence (P56450 whole entry): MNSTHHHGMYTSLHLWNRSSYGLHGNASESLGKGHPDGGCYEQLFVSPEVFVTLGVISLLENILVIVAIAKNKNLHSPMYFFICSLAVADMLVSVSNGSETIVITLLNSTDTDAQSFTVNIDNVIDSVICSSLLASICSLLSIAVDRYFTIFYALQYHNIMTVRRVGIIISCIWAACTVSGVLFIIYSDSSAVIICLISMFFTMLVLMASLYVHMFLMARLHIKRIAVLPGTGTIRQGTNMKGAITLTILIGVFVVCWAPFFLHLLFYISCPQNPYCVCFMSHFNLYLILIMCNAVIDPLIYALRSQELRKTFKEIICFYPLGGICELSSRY
Sequence of Melanocyte-stimulating hormone receptor (Q01727 whole entry): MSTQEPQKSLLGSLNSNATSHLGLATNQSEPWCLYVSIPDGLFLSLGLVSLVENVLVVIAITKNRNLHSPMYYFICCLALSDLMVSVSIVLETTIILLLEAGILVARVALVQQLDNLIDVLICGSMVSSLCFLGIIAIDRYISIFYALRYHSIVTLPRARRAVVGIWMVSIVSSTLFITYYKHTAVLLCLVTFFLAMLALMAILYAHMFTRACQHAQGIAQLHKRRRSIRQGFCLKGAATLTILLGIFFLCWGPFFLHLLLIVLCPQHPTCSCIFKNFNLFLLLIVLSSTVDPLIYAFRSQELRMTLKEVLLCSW

Row | IC50 (Melanocortin receptor 4 [1]) [nM] | Kb (Melanocortin receptor 4 [2]) [nM] | EC50 [3] [nM] | Kb (Melanocortin receptor 3 [4]) [nM] | IC50 (Melanocortin receptor 3 [5]) [nM] | Structure (SMILES)
1 | 10 | 31.6 | 1460 |  |  | CC[C@@H]1NC(=O)[C@H]([C@@H](C)O)NC(=O)[C@H](C)NC(=O)[C@H](CC)NC(=O)[C@@H]2CCCN2C(=O)[C@H](CC(=O)O)NC(=O)[C@H](CC)NC(=O)[C@@H](N)CSSC[C@@H](C(=O)N[C@@H](CCCN=C(N)N)C(=O)N[C@@H](CCCCN)C(=O)N[C@@H](CC(C)C)C(=O)O)NC(=O)[C@H](Cc2ccc(O)cc2)NC(=O)[C@@H]2CSSC[C@H](NC(=O)[C@H](Cc3ccc(O)cc3)NC1=O)C(=O)N[C@@H](CCCN=C(N)N)C(=O)N[C@@H](Cc1ccccc1)C(=O)N[C@@H](Cc1ccccc1)C(=O)N[C@@H](CC(N)=O)C(=O)N[C@@H](C)C(=O)N[C@@H](Cc1ccccc1)C(=O)N2
2 |  |  |  | 158 | 140 | CC[C@@H]1NC(=O)[C@H](N)CSSC[C@@H](C(=O)N[C@@H](CCCN=C(N)N)C(=O)N[C@@H](CCCCN)C(=O)N[C@@H](CC(C)C)C(=O)O)NC(=O)[C@H](Cc2ccc(O)cc2)NC(=O)[C@H]2CSSC[C@H](NC(=O)[C@@H](Cc3ccc(O)cc3)NC(=O)[C@H](CC)NC(=O)[C@H]([C@@H](C)O)NC(=O)[C@@H](C)NC(=O)[C@H](CC)NC(=O)[C@@H]3CCCN3C(=O)[C@@H](CC(=O)O)NC1=O)C(=O)N[C@H](CCCN=C(N)N)C(=O)N[C@@H](Cc1ccccc1)C(=O)N[C@H](Cc1ccccc1)C(=O)N[C@@H](CC(N)=O)C(=O)N[C@H](C)C(=O)N[C@@H](Cc1ccccc1)C(=O)N2
3 | 275 | 158 | 5120 |  | 11700 | C[C@@H]1NC(=O)[C@H](CC(N)=O)NC(=O)[C@H](Cc2ccccc2)NC(=O)[C@H](Cc2ccccc2)NC(=O)[C@H](CCCNC(=N)N)NC(=O)[C@@H](NC(=O)[C@@H](N)Cc2ccc(O)cc2)CSSC[C@@H](C(=O)N[C@@H](Cc2ccc(O)cc2)C(N)=O)NC(=O)[C@H](Cc2ccccc2)NC1=O (H-YCRFFNAFCY-NH2; disulfide 2-9)
